ChEMBL document CHEMBL2163344, “Immunomodulatory properties of novel nucleotide oligomerization domain 2 (nod2) agonistic desmuramyldipeptides” (J Med Chem, 2012)
Active and inactive are the calls of the source. The rule behind the calls is not given here.

Columns and labels:
[1] = target: Toll-like receptor 3 (Homo sapiens) (UniProt O15455); test: Agonist activity at human TLR3 expressed in Ramos blue cells assessed as stimulation of NF-kB/AP-1 activity at 20 uM incubated for 18 hrs using quanti blue assay based SEAP reporter gene assay; assay type: functional, cell-based
Method in brief: (§1)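 Ramos-Blue control cells (TLR3/7/9 and Nod1, no Nod2; stable NF-κB/AP-1-inducible SEAP reporter) at 1 × 10^6 cells/mL, exposed 18 h to 20 μM compound. SEAP in supernatant read with QUANTI-Blue reagent (3 h, 37 °C), absorbance 640 nm; activity compared with untreated cells.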

[2] = target: Nucleotide-binding oligomerization domain-containing protein 2 (Homo sapiens) (UniProt Q9HC29); test: Agonist activity at human Nod2 expressed in HEK293-blue cells assessed as increase in NF-kappaB transcriptional activity at 20 uM incubated for 18 hrs using quanti blue assay based SEAP reporter gene assay; assay type: functional, cell-based
Method in brief: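 HEK-Blue Nod2 cells (HEK293 stably coexpressing human Nod2 and NF-κB-inducible SEAP) at 1 × 10^6 cells/mL, treated 18 h with 20 μM compound. Supernatant SEAP measured with QUANTI-Blue, 3 h at 37 °C, absorbance 640 nm. Duplicates in three independent experiments, compared with untreated cells.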

PBMC [3] = test: Immunomodulatory activity in human PBMCs assessed as increase in PMA/ionomycin-induced IL-12p70 release at 20 uM incubated for 18 hrs by multiplexed cytokine assay; assay type: functional, cell-based
Method in brief: (§2)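 Ficoll-isolated human PBMC, 1 × 10^6 cells per well, treated with 20 μM compound (DMSO ≤0.1%) plus PMA 3.33 ng/mL and ionomycin 500 nM for 18 h at 37 °C, 5% CO2. Cell-free supernatant cytokines measured by CBA human inflammatory kit on a flow cytometer against recombinant standards. Reported as % of PMA/ionomycin-only release; duplicates, three experiments, three donors.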

PBMC [4] = test: Immunomodulatory activity in human PBMCs assessed as increase in PMA/ionomycin-induced IL6 release at 20 uM incubated for 18 hrs by multiplexed cytokine assay; assay type: functional, cell-based; method in brief: as §2
PBMC [5] = test: Immunomodulatory activity in human PBMCs assessed as increase in PMA/ionomycin-induced IL-1beta release at 20 uM incubated for 18 hrs by multiplexed cytokine assay; assay type: functional, cell-based; method in brief: as §2
PBMC [6] = test: Cytotoxicity against human PBMCs assessed as residual metabolic activity at 20 uM in presence of PMA and ionomycin after 18 hrs by MTS assay; assay type: ADME, cell-based
Method in brief: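 Human PBMC (1 × 10^6 cells/mL, triplicate) given 20 μM compound together with PMA 3.33 ng/mL and ionomycin 500 nM for 18 h. MTS metabolic activity compared with the PMA/ionomycin-only control.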

[7] = Cytotoxicity against human PBMCs assessed as residual metabolic activity at 20 uM after 18 hrs by MTS assay; assay type: ADME, cell-based, PBMC; conditions: read-out: Activity
Method in brief: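 Ficoll-isolated human PBMC, 1 × 10^6 cells/mL in supplemented RPMI 1640 with 10% FBS, exposed 18 h to 20 μM compound (DMSO ≤0.1% final) in triplicate. Metabolic activity read by MTS (CellTiter 96 AQueous One) and expressed relative to vehicle-treated control.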

[8] = target: T1, Nucleotide-binding oligomerization domain-containing protein 1 (Homo sapiens) (UniProt Q9Y239); test: Agonist activity at human NOD1 expressed in Ramos blue cells assessed as stimulation of NF-kB/AP-1 activity at 20 uM incubated for 18 hrs using quanti blue assay based SEAP reporter gene assay; assay type: functional, cell-based; method in brief: as §1
T1 sequence (whole entry): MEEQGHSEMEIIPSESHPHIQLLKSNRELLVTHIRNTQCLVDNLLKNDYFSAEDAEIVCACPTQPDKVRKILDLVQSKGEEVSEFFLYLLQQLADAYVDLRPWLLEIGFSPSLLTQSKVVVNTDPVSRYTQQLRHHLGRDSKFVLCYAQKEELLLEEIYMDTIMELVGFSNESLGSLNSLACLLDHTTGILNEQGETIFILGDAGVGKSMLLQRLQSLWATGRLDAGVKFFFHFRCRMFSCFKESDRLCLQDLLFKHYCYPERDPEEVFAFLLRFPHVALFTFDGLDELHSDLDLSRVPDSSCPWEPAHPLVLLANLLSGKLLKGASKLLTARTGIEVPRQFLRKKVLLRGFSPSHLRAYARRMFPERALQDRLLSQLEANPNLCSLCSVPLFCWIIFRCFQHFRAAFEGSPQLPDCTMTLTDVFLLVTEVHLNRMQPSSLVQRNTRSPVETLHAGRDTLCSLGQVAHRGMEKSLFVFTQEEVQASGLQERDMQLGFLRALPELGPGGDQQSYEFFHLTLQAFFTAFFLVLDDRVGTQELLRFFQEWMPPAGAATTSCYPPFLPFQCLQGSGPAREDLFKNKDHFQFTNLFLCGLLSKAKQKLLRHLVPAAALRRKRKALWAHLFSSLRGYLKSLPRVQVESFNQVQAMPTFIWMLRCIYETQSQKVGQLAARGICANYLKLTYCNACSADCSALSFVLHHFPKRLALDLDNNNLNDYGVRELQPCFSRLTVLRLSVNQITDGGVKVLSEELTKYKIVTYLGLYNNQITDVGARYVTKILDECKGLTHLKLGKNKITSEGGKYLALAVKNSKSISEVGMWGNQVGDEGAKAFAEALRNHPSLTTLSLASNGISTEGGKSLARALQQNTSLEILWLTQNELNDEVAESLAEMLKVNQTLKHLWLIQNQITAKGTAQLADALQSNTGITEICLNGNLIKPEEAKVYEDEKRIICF

Sequence of Toll-like receptor 3 (Homo sapiens) (O15455 whole entry): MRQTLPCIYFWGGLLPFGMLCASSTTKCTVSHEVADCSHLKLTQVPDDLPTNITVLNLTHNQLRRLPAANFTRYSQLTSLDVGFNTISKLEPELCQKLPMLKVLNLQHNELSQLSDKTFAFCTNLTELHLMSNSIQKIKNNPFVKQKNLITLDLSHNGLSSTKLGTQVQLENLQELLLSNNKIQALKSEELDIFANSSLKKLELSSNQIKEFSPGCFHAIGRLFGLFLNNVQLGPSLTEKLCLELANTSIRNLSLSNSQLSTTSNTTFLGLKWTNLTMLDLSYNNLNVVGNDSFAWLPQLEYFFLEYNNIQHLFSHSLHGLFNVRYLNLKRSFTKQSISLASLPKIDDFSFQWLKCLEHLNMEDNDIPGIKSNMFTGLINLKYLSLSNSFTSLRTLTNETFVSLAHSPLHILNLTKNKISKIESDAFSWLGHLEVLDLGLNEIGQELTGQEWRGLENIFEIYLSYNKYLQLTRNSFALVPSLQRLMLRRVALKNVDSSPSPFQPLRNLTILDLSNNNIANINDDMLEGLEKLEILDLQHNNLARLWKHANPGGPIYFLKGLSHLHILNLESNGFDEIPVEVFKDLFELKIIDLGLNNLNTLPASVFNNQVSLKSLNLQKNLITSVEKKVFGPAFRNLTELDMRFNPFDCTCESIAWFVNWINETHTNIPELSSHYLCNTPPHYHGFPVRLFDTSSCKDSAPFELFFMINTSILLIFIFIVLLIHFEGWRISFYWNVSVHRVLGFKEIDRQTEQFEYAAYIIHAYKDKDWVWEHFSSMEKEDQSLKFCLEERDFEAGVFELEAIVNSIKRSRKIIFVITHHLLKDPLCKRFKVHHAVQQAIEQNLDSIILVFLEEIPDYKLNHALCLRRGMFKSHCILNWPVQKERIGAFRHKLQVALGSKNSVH
Sequence of Nucleotide-binding oligomerization domain-containing protein 2 (Homo sapiens) (Q9HC29 whole entry, the tested form may be a part): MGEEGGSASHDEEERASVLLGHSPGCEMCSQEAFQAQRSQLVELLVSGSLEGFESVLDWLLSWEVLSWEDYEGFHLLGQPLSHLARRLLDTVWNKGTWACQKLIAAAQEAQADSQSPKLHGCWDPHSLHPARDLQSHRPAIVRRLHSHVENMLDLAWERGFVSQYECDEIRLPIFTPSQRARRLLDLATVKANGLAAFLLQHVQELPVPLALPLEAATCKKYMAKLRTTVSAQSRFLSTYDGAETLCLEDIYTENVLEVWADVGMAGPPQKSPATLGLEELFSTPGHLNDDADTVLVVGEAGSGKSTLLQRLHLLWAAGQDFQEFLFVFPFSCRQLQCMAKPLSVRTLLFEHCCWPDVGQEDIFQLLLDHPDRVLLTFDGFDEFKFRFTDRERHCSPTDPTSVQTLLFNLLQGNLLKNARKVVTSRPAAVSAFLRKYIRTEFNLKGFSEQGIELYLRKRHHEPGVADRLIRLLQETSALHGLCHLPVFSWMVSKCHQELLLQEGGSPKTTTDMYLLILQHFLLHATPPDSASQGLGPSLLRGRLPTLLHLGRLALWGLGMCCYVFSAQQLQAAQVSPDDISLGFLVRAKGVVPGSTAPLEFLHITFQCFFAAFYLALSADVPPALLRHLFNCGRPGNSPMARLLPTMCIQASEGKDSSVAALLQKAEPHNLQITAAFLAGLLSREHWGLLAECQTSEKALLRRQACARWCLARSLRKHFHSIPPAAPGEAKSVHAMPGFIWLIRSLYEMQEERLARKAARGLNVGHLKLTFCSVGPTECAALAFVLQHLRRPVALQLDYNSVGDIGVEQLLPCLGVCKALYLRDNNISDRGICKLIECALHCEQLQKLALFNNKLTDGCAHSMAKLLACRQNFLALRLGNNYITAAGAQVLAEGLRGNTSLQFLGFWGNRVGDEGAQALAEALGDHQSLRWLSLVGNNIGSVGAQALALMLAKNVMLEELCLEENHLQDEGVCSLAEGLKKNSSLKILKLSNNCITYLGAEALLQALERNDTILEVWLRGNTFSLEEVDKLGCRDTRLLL

## CCOC(=O)CC[C@@H](NC(=O)[C@H](C)NC(=O)CCCCN1C(=O)c2ccccc2S1(=O)=O)C(N)=O
[1]
  Activity: inactive
[2]
  Activity: inactive
PBMC [3]
  Activity: inactive
PBMC [4]
  Activity: inactive
PBMC [5]
  Activity: inactive
PBMC [6]
  Activity: Non-toxic
[7]
  viability at 18 h, 20 µM: ≥ 90%
[8]
  Activity: inactive

## CCOC(=O)CC[C@@H](NC(=O)[C@H](C)NC(=O)CCCCN1C(=O)c2ccccc2S1(=O)=O)C(=O)OCC
[1]
  Activity: inactive
PBMC [3]
  Activity: inactive
PBMC [4]
  Activity: inactive
PBMC [5]
  Activity: inactive
PBMC [6]
  Activity: Non-toxic
[7]
  viability at 18 h, 20 µM: ≥ 90%
[8]
  Activity: inactive

## CCOC(=O)CC[C@@H](NC(=O)[C@H](C)NC(=O)CNC(=O)c1cc2ccccc2[nH]1)C(N)=O
[1]
  Activity: inactive
[2]
  Activity: inactive
PBMC [3]
  Activity: inactive
PBMC [4]
  Activity: inactive
PBMC [5]
  Activity: inactive
PBMC [6]
  Activity: Non-toxic
[7]
  viability at 18 h, 20 µM: ≥ 90%
[8]
  Activity: inactive

## CCCCOC(=O)[C@@H](CCC(N)=O)NC(=O)[C@H](C)NC(=O)[C@@H](C)O[C@H]1[C@H](O)[C@@H](CO)OC(O)[C@@H]1NC(C)=O (stereo partly specified) [MURABUTIDE]
[1]
  Activity: inactive
[2]
  Activity: Active
PBMC [3]
  Activity: Active
PBMC [5]
  Activity: Active
PBMC [6]
  Activity: Non-toxic
[7]
  viability at 18 h, 20 µM: ≥ 90%
[8]
  Activity: inactive

## CCOC(=O)CC[C@@H](NC(=O)[C@H](C)NC(=O)COCCN1C(=O)c2ccccc2S1(=O)=O)C(=O)OCC
[1]
  Activity: inactive
PBMC [3]
  Activity: inactive
PBMC [4]
  Activity: inactive
PBMC [5]
  Activity: inactive
PBMC [6]
  Activity: Non-toxic
[7]
  viability at 18 h, 20 µM: ≥ 90%
[8]
  Activity: inactive

## CCOC(=O)CC[C@@H](NC(=O)[C@H](C)NC(=O)C1=C2c3ccccc3S(=O)(=O)N2CCC1)C(=O)OCC
[1]
  Activity: inactive
[2]
  Activity: Active
PBMC [3]
  Activity: Active
PBMC [4]
  Activity: Active
PBMC [5]
  Activity: Active
PBMC [6]
  Activity: Non-toxic
[7]
  viability at 18 h, 20 µM: ≥ 90%
[8]
  Activity: inactive

## CCOC(=O)CC[C@@H](NC(=O)[C@H](C)NC(=O)COCCN1C(=O)c2ccccc2S1(=O)=O)C(N)=O
[1]
  Activity: inactive
[2]
  Activity: inactive
PBMC [3]
  Activity: inactive
PBMC [4]
  Activity: inactive
PBMC [5]
  Activity: inactive
PBMC [6]
  Activity: Non-toxic
[7]
  viability at 18 h, 20 µM: ≥ 90%
[8]
  Activity: inactive

## CCOC(=O)CC[C@@H](NC(=O)[C@H](C)NC(=O)CNC(=O)c1cc2ccccc2[nH]1)C(=O)OCC
[1]
  Activity: inactive
[2]
  Activity: Active
PBMC [3]
  Activity: Active
PBMC [4]
  Activity: Active
PBMC [5]
  Activity: Active
PBMC [6]
  Activity: Non-toxic
[7]
  viability at 18 h, 20 µM: ≥ 90%
[8]
  Activity: inactive
